Test results reported in ChEMBL document CHEMBL1671768, “In vitro activity of pyronaridine against multidrug-resistant Plasmodium falciparum and Plasmodium vivax” (Antimicrob Agents Chemother, 2010).

What was measured:
Format in all cases: functional, organism-based
[1] = test system: Plasmodium vivax; assay: Antimalarial activity against Plasmodium vivax with >50% parasites at ring stage infected in human erythrocytes assessed as growth inhibition after 30 to 50 hrs by microscopic analysis using giemsa staining
How it was run: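 Post hoc subset of P. vivax isolates with >50% ring stage at enrollment and assay duration of 30–50 h. Culture was in McCoy's 5A + 20% AB+ serum, 2% hematocrit, 11 two-fold drug dilutions, candle jar, 37.5°C.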

[2] = test system: Plasmodium falciparum; assay: Antimalarial activity against Plasmodium falciparum infected in human erythrocytes assessed as growth inhibition by microscopic analysis using giemsa staining
[3] = test system: Plasmodium vivax; assay: Antimalarial activity against Plasmodium vivax infected in human erythrocytes assessed as growth inhibition by microscopic analysis using giemsa staining
How it was run: (§1)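 P. vivax field isolates from Papuan patients, leukocyte-depleted on CF11, were placed in McCoy's 5A + 20% AB+ serum at 2% hematocrit. Plates held 11 two-fold drug dilutions, incubated in a candle jar at 37.5°C until >40% of control rings were mature schizonts. Giemsa thick films were read for schizonts (≥5 chromatin dots/200 parasites) relative to control. IC50 used an inhibitory sigmoid Emax model, accepting fits with Emax/E0 within 15%.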

[4] = test system: Plasmodium falciparum; assay: Antimalarial activity against Plasmodium falciparum trophozoites infected in human erythrocytes assessed as growth inhibition by microscopic analysis using giemsa staining
How it was run: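 Fresh field isolates from uncomplicated malaria patients in Papua, with leukocytes removed on CF11. Cells were kept at 2% hematocrit in RPMI 1640 + 10% AB+ human serum on predosed plates with 11 two-fold drug dilutions, in a candle jar at 37.5°C for 21–46 h. Harvest was when >40% of control rings reached schizont.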

[5] = test system: Plasmodium vivax; assay: Antimalarial activity against Plasmodium vivax at the ring stage infected in human erythrocytes assessed as growth inhibition by microscopic analysis using giemsa staining; how it was run: as §1
[6] = test system: Plasmodium vivax; assay: Antimalarial activity against Plasmodium vivax trophozoites infected in human erythrocytes assessed as growth inhibition by microscopic analysis using giemsa staining; how it was run: as §1
[7] = test system: Plasmodium falciparum; assay: Antimalarial activity against Plasmodium falciparum at the ring stage infected in human erythrocytes assessed as growth inhibition by microscopic analysis using giemsa staining

Row | Structure (SMILES) | IC50 [1] [nM] | IC50 [2] [nM] | IC50 [3] [nM] | IC50 [4] [nM] | IC50 [5] [nM] | IC50 [6] [nM] | IC50 [7] [nM]
1 | C[C@H]1[C@H](OC(=O)CCC(=O)O)O[C@@H]2O[C@@]3(C)CC[C@H]4[C@H](C)CC[C@@H]1[C@@]24OO3 [ARTESUNATE] | 1.27 | 0.68 | 1.03 |  |  |  | 
2 | OC(c1cc(C(F)(F)F)nc2c(C(F)(F)F)cccc12)C1CCCCN1 (stereo not given) [MEFLOQUINE] | 8 |  | 12.1 | 8.5 | 7.9 |  | 
3 | Clc1ccc2c(N3CCN(CCCN4CCN(c5ccnc6cc(Cl)ccc56)CC4)CC3)ccnc2c1 [PIPERAQUINE] | 19.6 | 17.1 | 24.8 | 77.2 | 14 | 21.7 | 11.8
4 | CCN(CC)CCCC(C)Nc1ccnc2cc(Cl)ccc12 (stereo not given) [CHLOROQUINE] |  |  | 142 |  | 49.2 | 2430 | 
5 | COc1ccc2nc3cc(Cl)ccc3c(Nc3cc(CN4CCCC4)c(O)c(CN4CCCC4)c3)c2n1 [PYRONARIDINE] | 2.4 | 1.92 | 2.58 | 8 | 2.5 | 4.7 | 1.6
6 | CCN(CC)Cc1cc(Nc2ccnc3cc(Cl)ccc23)ccc1O | 12 | 5.7 | 14 | 12.6 |  | 25.2 | 8.1
